Measurements taken from ChEMBL document CHEMBL3872217, “Structure-guided discovery of thiazolidine-2,4-dione derivatives as a novel class of Leishmania major pteridine reductase 1 inhibitors” (Eur J Med Chem, 2016).
Calls of active or inactive are those of the source. The calls are words filed in the database; no cut-off is given here.

Experiments:
[1] = target: T1, Pteridine reductase 1 (Leishmania major) (UniProt Q01782); assay: Binding affinity to Leishmania major recombinant N-terminal hexa-His tagged PTR1 expressed in Escherichia coli BL21(DE3) assessed as change in melting temperature at 50 uM at pH 4.7 by SYPRO orange dye based thermal shift assay
T1 sequence (whole entry): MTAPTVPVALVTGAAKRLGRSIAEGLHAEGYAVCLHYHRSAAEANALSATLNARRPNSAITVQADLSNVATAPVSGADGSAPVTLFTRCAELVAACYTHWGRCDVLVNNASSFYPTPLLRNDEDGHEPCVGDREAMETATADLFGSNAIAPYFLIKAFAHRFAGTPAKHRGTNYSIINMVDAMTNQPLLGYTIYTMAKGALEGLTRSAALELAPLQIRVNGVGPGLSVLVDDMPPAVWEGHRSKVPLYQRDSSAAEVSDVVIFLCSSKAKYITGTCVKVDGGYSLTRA
Procedure, shortened: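 Recombinant LmPTR1 from E. coli BL21(DE3) with pET-LmPTR1, Ni-NTA purified. Protein 5 μM in 50 mM sodium acetate pH 4.7 with SYPRO Orange (excitation 492, emission 610 nm); compound 50 μM from 1 mM DMSO stock; reference wells with DMSO only. Melt 25–85 °C at 1 °C per min; Tm from Boltzmann sigmoidal fit; triplicate; ΔTm compared by Kruskal-Wallis.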

[2] = target: T1, Pteridine reductase 1 (Leishmania major); assay: Effect on thermal stability of Leishmania major recombinant N-terminal hexa-His tagged PTR1 expressed in Escherichia coli BL21(DE3) by SYPRO orange dye based thermal shift assay
Procedure, shortened: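 Dose-response thermal stability run on Ni-NTA purified LmPTR1 (expressed from pET-LmPTR1 in E. coli BL21(DE3)) at 5 μM in 50 mM sodium acetate pH 4.7 with SYPRO Orange. Excitation 492 nm and emission 610 nm; ramp 25–85 °C, 1 °C per min. Tm taken from a Boltzmann sigmoidal fit against DMSO reference wells; done in triplicate.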

[3] = target: T1, Pteridine reductase 1 (Leishmania major); assay: Inhibition of Leishmania major recombinant N-terminal hexa-His tagged PTR1 catalytic activity expressed in Escherichia coli BL21(DE3) at 50 uM using biopterin as substrate measured for 60 sec in presence of NADPH by UV-visible spectrophotometric method relative to control
Pteridine reductase 1 = target: T2, Pteridine reductase 1 (Leishmania major, UniProt Q01782); assay: Inhibition of Leishmania major recombinant N-terminal hexa-His tagged PTR1 catalytic activity expressed in Escherichia coli BL21(DE3) using biopterin as substrate measured for 60 sec in presence of NADPH by UV-visible spectrophotometric method relative to control
T2 sequence (Q01782 whole entry): T1 sequence (whole entry)
Procedure, shortened: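 Spectrophotometric assay at 30 °C with purified recombinant LmPTR1 at 0.2 μM in 20 mM sodium citrate pH 4.7, with NADPH and biopterin cofactor/substrate. Compound added in 5% DMSO (v/v). NADPH consumption followed as the drop in absorbance at 340 nm over 60 s; triplicate. IC50 by non-linear regression over at least six inhibitor concentrations.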

[4] = target: T1, Pteridine reductase 1 (Leishmania major); assay: Noncompetitive inhibition of Leishmania major recombinant N-terminal hexa-His tagged PTR1 catalytic activity expressed in Escherichia coli BL21(DE3) assessed as decrease in thermal shift stabilization at 50 uM at pH 4.7 in presence of varying levels of NADPH and constant biopterin substrate concentration by SYPRO orange dye based assay
Procedure, shortened: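 Inhibition type probed by repeating the TSA screen (5 μM LmPTR1, 50 mM sodium acetate pH 4.7, SYPRO Orange, compound 50 μM) while varying NADPH at 0.0, 3.0, 6.25, 12.5 and 50 μM. Triplicate; ΔTm values compared by Kruskal-Wallis non-parametric ANOVA.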

[5] = target: T1, Pteridine reductase 1 (Leishmania major); assay: Noncompetitive inhibition of Leishmania major recombinant N-terminal hexa-His tagged PTR1 catalytic activity expressed in Escherichia coli BL21(DE3) at 25 to 45 uM at pH 4.7 in presence of saturating concentration of biopterin and varying levels of NADPH by double-reciprocal plot analysis
Procedure, shortened: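 Inhibition mode measured under the 340 nm kinetic conditions (0.2 μM LmPTR1, 20 mM sodium citrate pH 4.7, 30 °C, 60 s). Biopterin held at saturating 40 μM; NADPH varied over 5.0, 7.5, 10.0, 20.0 and 40.0 μM at two fixed inhibitor concentrations. Analysed by double-reciprocal plots; means of at least three experiments.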

Row | Structure (SMILES) | ΔTm [1] [°C] | Activity [2] [µM] | inhibition [3] | IC50 (Pteridine reductase 1) [µM] | inhibition [4] | inhibition [5]
1 | O=C1NC(=O)/C(=C/c2cc(Cl)ccc2O)S1 | > 1 | > 200 | Active | 75.9 |  | 
2 | O=C1NC(=O)/C(=C/c2ccc(Cl)cc2Cl)S1 | > 1 |  |  |  |  | 
3 | COc1ccc(Br)c(/C=C2\SC(=O)NC2=O)c1 | > 1 |  |  |  |  | 
4 | O=C1NC(=O)/C(=C/c2cc(Cl)cc(Br)c2O)S1 | 11 | > 200 | Active | 44.7 | Active | Active
5 | O=C1NC(=O)/C(=C/c2c(F)cccc2Br)S1 | 1.7 |  | 36% | 589 |  | 
6 | O=C1NC(=O)/C(=C/c2c(Cl)cccc2Cl)S1 | < 1 |  |  |  |  | 
7 | O=C1NC(=O)/C(=C/c2ccc(Cl)c(Cl)c2)S1 | 3.01 |  |  |  |  | 
